Assay [1] concerns Mus musculus. Description: Antipsychotic activity in albino lyka mouse assessed as reversal of apomorphine-induced stereotypy at 2 to 7.5 mg/kg, ip administered 10 mins prior to apomorphine challenge measured 10 to 30 mins post challenge. The class given is functional, organism-based. Summed up: (§1)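 Mice (same animals as the climbing test) dosed ip with test agent, saline vehicle or clozapine; apomorphine 2.5 mg/kg given 10 min later. Each mouse was placed in an inverted 500 ml beaker for 60 s at 10, 15, 20, 25 and 30 min post-apomorphine. Scored 1 (rearing, sniffing, grooming) or 2 (licking, biting). Three doses per compound, chosen by initial titration.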

For assay [2], the system named is Mus musculus. As to the kind of experiment: Antipsychotic activity in ip dosed albino lyka mouse assessed as reversal of apomorphine-induced mesh climbing response administered 10 mins prior to apomorphine challenge measured 10 to 30 mins post challenge. The class given is functional. Summed up:
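Test agent, saline or clozapine given ip; apomorphine 2.5 mg/kg ip 10 min later. Mice were placed in a mesh cage for 60 s at 10, 15, 20, 25 and 30 min post-apomorphine, with a naive baseline recorded first. Climbing scored 1 (one to three paws on mesh) or 2 (all four paws). Mean score per group.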

The test system of assay [3] is Mus musculus. As to the kind of experiment: Antipsychotic activity in albino lyka mouse assessed as reversal of apomorphine-induced stereotypy at 2.5 to 5 mg/kg, ip administered 10 mins prior to apomorphine challenge measured 10 to 30 mins post challenge. The class given is functional, organism-based. Summed up: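 Mice given test compound, vehicle or clozapine i.p., then apomorphine 2.5 mg/kg i.p. 10 min later. Each mouse placed in an inverted 500 ml beaker for 60 s at 10, 15, 20, 25 and 30 min after apomorphine. Scored 1 (rearing, sniffing, grooming) or 2 (licking, biting), reported as mean score. Same mice as mesh-climbing test. Three dose levels, chosen by initial titration.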

Assay [4] deals with Mus musculus. Description: Antipsychotic activity in albino lyka mouse assessed as reversal of apomorphine-induced stereotypy at 5 to 10 mg/kg, ip administered 10 mins prior to apomorphine challenge measured 10 to 30 mins post challenge. The format is functional, organism-based. Summed up:
as §1

Assay [5] relates to Mus musculus. As to the kind of experiment: Antipsychotic activity in albino lyka mouse assessed as reversal of apomorphine-induced stereotypy at 2.5 to 7.5 mg/kg, ip administered 10 mins prior to apomorphine challenge measured 10 to 30 mins post challenge. The format is functional, organism-based. An outline of the steps:
as §1

Broadly, the ED50 is the dose at which the effect has come halfway, by size or by number of responders.

Active and inactive are the calls of the source. The calls are words filed in the database; no cut-off is given here.

Take `Clc1ccc(NCCCOc2ccc(-c3cc4ccccc4[nH]3)cc2)cc1`: the result in the assay with Mus musculus [1] was inactive. Further, the ED50 in the assay with Mus musculus [2] came out at 1.8 mg/kg.

Regarding `CN1CCN(C2=Nc3cc(Cl)ccc3Nc3ccccc32)CC1` [CLOZAPINE], the outcome with Mus musculus [3] was inactive. Further, in the assay with Mus musculus [2], the 50% effective dose (ED50) is 3.07 mg/kg.

Regarding `Clc1ccc(NCCCOc2ccccc2-c2cc3ccccc3[nH]2)cc1`, the ED50 in the assay with Mus musculus [2] stood at 7.23 mg/kg. Besides, in the assay on Mus musculus [4], the result was inactive.

For the compound `Clc1ccccc1NCCCOc1ccccc1-c1cc2ccccc2[nH]1`, the ED50 in the assay on Mus musculus [2] is 6.23 mg/kg. For the same compound, the outcome in the assay with Mus musculus [4] was inactive.

As to `COc1ccc(NCCCOc2ccc(-c3cc4ccccc4[nH]3)cc2)cc1`, in the assay on Mus musculus [5], the outcome was Active. Moreover, the ED50 in the assay with Mus musculus [2] stood at 1.9 mg/kg.

As for `COc1ccccc1NCCCOc1ccc(-c2cc3ccccc3[nH]2)cc1`, in the assay on Mus musculus [5], the result was Active. In addition, in the assay on Mus musculus [2], the ED50 was 1.7 mg/kg.

`Clc1ccccc1NCCCOc1ccc(-c2cc3ccccc3[nH]2)cc1`: the result in the assay with Mus musculus [1] was inactive. In the assay on Mus musculus [2], the ED50 was determined as 1.6 mg/kg.

(Values after ChEMBL document CHEMBL3112513, “Synthesis, docking and pharmacological evaluation of novel indole based potential atypical antipsychotics” (2014).)
